Assay results published in ChEMBL document CHEMBL1138769, “Antimitotic activity of 5-hydroxy-7-methoxy-2-phenyl-4-quinolones” (J Med Chem, 2004).
pIC50: −log10 of the molar value.

Key:
[1] = tested on: K562; experiment: Ability to induce cells in G0/G1 phase; assay type: functional, Homo sapiens; parameters: concentration or dose not given beside the values
Outline: (§1)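 K562 human leukemic cells exposed continuously to test compound at 5 μM for 24 h. 10⁶ cells/mL resuspended in propidium iodide, held at 4 °C overnight, analysed by flow cytometry for DNA content. Doublets and aggregates excluded on FL2-area/FL2-width plot. Fraction of population in G0/G1, S and G2/M calculated.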

[2] = tested on: K562; experiment: Ability to induce cells in G2/M phase; assay type: functional, Homo sapiens; parameters: concentration or dose not given beside the values; outline: as §1
[3] = tested on: K562; experiment: Ability to induce cells in S phase; assay type: functional, Homo sapiens; parameters: concentration or dose not given beside the values; outline: as §1
[4] = tested on: K562; experiment: Inhibitory concentration against K562 cell line; assay type: functional, cell-based; details: Homo sapiens
Outline: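 MTT viability assay on exponentially growing K562 cells seeded at 3 × 10³ cells/well, grown 24 h before drug addition. After 72 h drug exposure MTT reagent added. Viability is absorbance as percent of untreated control wells. IC50 is the concentration giving 50% loss of viability. Triplicate wells, at least three separate experiments.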

[5] = tested on: NCI-60 human tumor cell line panel (Homo sapiens); experiment: Growth inhibitory concentration is the concentration that reduced growth of NCI-60 cell lines by 50%

Compound	Activity [1] [%]	Activity [2] [%]	Activity [3] [%]	pIC50 [4]	GI50 [5] [µM]
COc1cc(O)c2c(O)cc(-c3ccc(OC)c(F)c3)nc2c1	26	20	53	–	–
CCc1ccc(-c2cc(O)c3c(O)cc(OC)cc3n2)cc1	26	25	48	–	–
COc1cc(O)c2c(O)cc(-c3ccc(F)c(F)c3)nc2c1	22	9	69	–	–
COc1cc(O)c2c(O)cc(-c3cccc(OC(F)(F)F)c3)nc2c1	32	32	35	–	–
COc1cc(O)c2c(O)cc(-c3ccccc3)nc2c1	7	66	26	5.74	8.7
COc1cc(O)c2c(O)cc(-c3ccccc3F)nc2c1	23	41	37	5.82	9.9
COc1cc(O)c2c(O)cc(Cc3ccccc3)nc2c1	41	9	50	–	–
COc1cc(O)c2c(O)cc(-c3cccnc3)nc2c1	24	45	31	–	–
COc1cc(O)c2c(O)cc(-c3cc(F)cc(F)c3)nc2c1	42	18	40	–	–
COc1cc(O)c2c(O)cc(-c3ccc(F)cc3)nc2c1	54	10	36	–	–
COc1cc2nc(-c3ccccc3)cc(O)c2c(O)c1OC	47	8	45	–	–
CCn1c(-c2cccc(F)c2)cc(=O)c2c(O)cc(OC)cc21	53	19	28	–	–
COc1cc(O)c2c(O)cc(-c3cccc(C(F)(F)F)c3)nc2c1	41	20	38	–	–
COc1cc(O)c2c(O)cc(-c3cccc(CCl)c3)nc2c1	30	18	51	–	–
COc1cc(O)c2c(O)cc(-c3cccc(I)c3)nc2c1	44	6	50	–	–
COc1cc(O)c2c(O)cc(-c3cccc(-c4ccccc4)c3)nc2c1	46	9	45	–	–
Oc1cccc2nc(-c3cccc(F)c3)cc(O)c12	17	49	33	–	–
COc1cccc(-c2cc(O)c3c(O)cc(OC)cc3n2)c1	28	31	41	–	9.7
CCn1c(-c2ccccc2)cc(=O)c2c(O)cc(OC)cc21	43	11	46	–	–
COc1cc(O)c2c(O)cc(-c3cccc(F)c3)nc2c1	9	60	30	6.10	14.5
COc1cc(O)c2c(O)cc(-c3cccc(Br)c3)nc2c1	51	12	37	–	–
COc1cc2nc(-c3ccccc3)cc(O)c2c(OC)c1OC	47	5	48	–	–
Oc1cccc2nc(-c3ccccc3)cc(O)c12	26	21	52	–	–
COc1cc(O)c2c(O)cc(-c3ccc(C)c(F)c3)nc2c1	28	18	54	–	–
COc1cc(O)c2c(O)cc(-c3cccc(Cl)c3)nc2c1	33	32	35	–	–
CC(=O)O[C@H]1C(=O)[C@@]2(C)[C@H]([C@H](OC(=O)c3ccccc3)[C@]3(O)C[C@H](OC(=O)[C@H](O)[C@@H](NC(=O)c4ccccc4)c4ccccc4)C(C)=C1C3(C)C)[C@]1(OC(C)=O)CO[C@@H]1C[C@@H]2O [PACLITAXEL]	11	71	18	–	–
CC[C@]1(O)C[C@@H]2CN(CCc3c([nH]c4ccccc34)[C@@](C(=O)OC)(c3cc4c(cc3OC)N(C)[C@H]3[C@@](O)(C(=O)OC)[C@H](OC(C)=O)[C@]5(CC)C=CCN6CC[C@]43[C@@H]65)C2)C1 [VINBLASTINE]	33	37	30	5.52	–
